Results published in ChEMBL document CHEMBL5303300, “EUbOPEN Chemogenomics Library - Multiplex” (2023).
“And” between values parts separate entries of the source, which are not always exact repeats. Equal entries are not always repeated.

Tested on: HEK-293T
Experiment: Multiplex assay against HEK293T
Assay type: toxicity, cell-based
Conditions: human, number of replicates 2
In short: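 Four dyes were applied at seeding to live cells: Hoechst33342, BioTracker Green Microtubule Cytoskeleton Dye, MitoTracker Red and Annexin V Alexa Fluor 680. Imaging after compound addition used a CQ1 microscope at 37°C and 5% CO2. CellPathfinder machine-learning gating then sorted cells into Hoechst high-intensity objects or normal cells, normal cells into healthy, pyknosed or fragmented nuclei, and pyknosed cells into mitotic or apoptotic, with tubulin, mitochondrial-mass and membrane-permeability phenotypes given as per cents of healthy-nucleus cells.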

[1] = 12 h, 1 µM, compound concentration 1 uM
[2] = 12 h, 10 µM, compound concentration 10 uM
[3] = 24 h, 1 µM, compound concentration 1 uM
[4] = 24 h, 10 µM, compound concentration 10 uM
[5] = 48 h, 1 µM, compound concentration 1 uM
[6] = 48 h, 10 µM, compound concentration 10 uM

For `CN1CCN(c2ccc(-n3cc(-c4ccncc4OCC4CCNCC4)cn3)cc2)CC1`, the “Population Apoptotic (%)” value [1] was 50% and 48%, the “Population Fragmented Nuclei (%)” value [1] was 4% and 3% and the “Population Healthy Nuclei (%)” value [1] was 86% and 85%. For the same compound, the “Population Hoechst High Intensity Objects (%)” value [1] was 7% and 5%, the “Population Membrane Permeable-Phenotype (%)” value [1] was 4% and 2% and the “Population Mitochondria Different-Phenotype (%)” value [1] was 9% and 10%. For the same compound, the “Population Mitotic Cells (%)” value [1] was 50% and 51%, the “Population Normal (%)” value [1] was 92% and 94% and the “Population Pyknosed Nuclei (%)” value [1] was 9% and 11%. For the same compound, the “Population Tubulin-Different-Phenotype (%)” value [1] was 38%, the “Total Cell Count” value [1] was 587 and 556 and the “Population Apoptotic (%)” value [2] was 88% and 66%. For the same compound, the “Population Fragmented Nuclei (%)” value [2] was 1%, the “Population Healthy Nuclei (%)” value [2] was 94% and 95% and the “Population Hoechst High Intensity Objects (%)” value [2] was 3% and 5%. The “Population Membrane Permeable-Phenotype (%)” value [2] was 4% and 6%, the “Population Mitochondria Different-Phenotype (%)” value [2] was 28% and 17% and the “Population Mitotic Cells (%)” value [2] was 11% and 33%. For the same compound, the “Population Normal (%)” value [2] was 96% and 94%, the “Population Pyknosed Nuclei (%)” value [2] was 3% and 2% and the “Population Tubulin-Different-Phenotype (%)” value [2] was 71% and 76%. For the same compound, the “Total Cell Count” value [2] was 452 and 604, the “Population Apoptotic (%)” value [3] was 29% and 50% and the “Population Fragmented Nuclei (%)” value [3] was 6% and 7%. For the same compound, the “Population Healthy Nuclei (%)” value [3] was 84% and 83%, the “Population Hoechst High Intensity Objects (%)” value [3] was 8% and 7% and the “Population Membrane Permeable-Phenotype (%)” value [3] was 3% and 1%. For the same compound, the “Population Mitochondria Different-Phenotype (%)” value [3] was 2% and 6%, the “Population Mitotic Cells (%)” value [3] was 70% and 50% and the “Population Normal (%)” value [3] was 91% and 92%. The “Population Pyknosed Nuclei (%)” value [3] was 8% and 9%, the “Population Tubulin-Different-Phenotype (%)” value [3] was 18% and 21% and the “Total Cell Count” value [3] was 857 and 751. The “Population Apoptotic (%)” value [4] was 66% and 54%, the “Population Fragmented Nuclei (%)” value [4] was 4% and 3% and the “Population Healthy Nuclei (%)” value [4] was 93% and 94%. For the same compound, the “Population Hoechst High Intensity Objects (%)” value [4] was 7% and 6%, the “Population Membrane Permeable-Phenotype (%)” value [4] was 6% and 8% and the “Population Mitochondria Different-Phenotype (%)” value [4] was 20% and 11%. The “Population Mitotic Cells (%)” value [4] was 33% and 45%, the “Population Normal (%)” value [4] was 92% and 93% and the “Population Pyknosed Nuclei (%)” value [4] was 1%. For the same compound, the “Population Tubulin-Different-Phenotype (%)” value [4] was 75% and 80%, the “Total Cell Count” value [4] was 463 and 591 and the “Population Apoptotic (%)” value [5] was 11% and 20%. The “Population Fragmented Nuclei (%)” value [5] was 16% and 11%, the “Population Healthy Nuclei (%)” value [5] was 79% and 85% and the “Population Hoechst High Intensity Objects (%)” value [5] was 10% and 9%. For the same compound, the “Population Membrane Permeable-Phenotype (%)” value [5] was 3%, the “Population Mitochondria Different-Phenotype (%)” value [5] was 0% and 2% and the “Population Mitotic Cells (%)” value [5] was 88% and 80%. For the same compound, the “Population Normal (%)” value [5] was 89% and 90%, the “Population Pyknosed Nuclei (%)” value [5] was 4% and 3% and the “Population Tubulin-Different-Phenotype (%)” value [5] was 7% and 11%. For the same compound, the “Total Cell Count” value [5] was 1935 and 1522, the “Population Apoptotic (%)” value [6] was 81% and 57% and the “Population Fragmented Nuclei (%)” value [6] was 11% and 10%. For the same compound, the “Population Healthy Nuclei (%)” value [6] was 86% and 85%, the “Population Hoechst High Intensity Objects (%)” value [6] was 9% and the “Population Membrane Permeable-Phenotype (%)” value [6] was 4%. The “Population Mitochondria Different-Phenotype (%)” value [6] was 6% and 10%, the “Population Mitotic Cells (%)” value [6] was 18% and 42% and the “Population Normal (%)” value [6] was 90%. For the same compound, the “Population Pyknosed Nuclei (%)” value [6] was 1% and 3%, the “Population Tubulin-Different-Phenotype (%)” value [6] was 56% and 45% and the “Total Cell Count” value [6] was 617 and 528.
For `COc1nc2ccc([C@@](O)(c3ccc(Cl)cc3)c3cncn3C)cc2c(Cl)c1Cc1ccc(-n2cccn2)cc1` [JNJ-53721590], the “Population Apoptotic (%)” value [1] was 43% and 52%, the “Population Fragmented Nuclei (%)” value [1] was 4% and 2% and the “Population Healthy Nuclei (%)” value [1] was 81%. The “Population Hoechst High Intensity Objects (%)” value [1] was 7%, the “Population Membrane Permeable-Phenotype (%)” value [1] was 4% and 5% and the “Population Mitochondria Different-Phenotype (%)” value [1] was 26%. For the same compound, the “Population Mitotic Cells (%)” value [1] was 56% and 47%, the “Population Normal (%)” value [1] was 92% and the “Population Pyknosed Nuclei (%)” value [1] was 13% and 15%. For the same compound, the “Population Tubulin-Different-Phenotype (%)” value [1] was 74% and 70%, the “Total Cell Count” value [1] was 675 and 403 and the “Population Apoptotic (%)” value [2] was 41% and 64%. The “Population Fragmented Nuclei (%)” value [2] was 2%, the “Population Healthy Nuclei (%)” value [2] was 88% and the “Population Hoechst High Intensity Objects (%)” value [2] was 6%. The “Population Membrane Permeable-Phenotype (%)” value [2] was 21% and 12%, the “Population Mitochondria Different-Phenotype (%)” value [2] was 24% and the “Population Mitotic Cells (%)” value [2] was 58% and 35%. The “Population Normal (%)” value [2] was 93%, the “Population Pyknosed Nuclei (%)” value [2] was 9% and 8% and the “Population Tubulin-Different-Phenotype (%)” value [2] was 94%. For the same compound, the “Total Cell Count” value [2] was 831 and 720, the “Population Apoptotic (%)” value [3] was 42% and 54% and the “Population Fragmented Nuclei (%)” value [3] was 6% and 3%. For the same compound, the “Population Healthy Nuclei (%)” value [3] was 84% and 87%, the “Population Hoechst High Intensity Objects (%)” value [3] was 8% and 7% and the “Population Membrane Permeable-Phenotype (%)” value [3] was 4% and 1%. The “Population Mitochondria Different-Phenotype (%)” value [3] was 11% and 15%, the “Population Mitotic Cells (%)” value [3] was 57% and 45% and the “Population Normal (%)” value [3] was 91% and 92%. For the same compound, the “Population Pyknosed Nuclei (%)” value [3] was 8%, the “Population Tubulin-Different-Phenotype (%)” value [3] was 57% and 53% and the “Total Cell Count” value [3] was 1025 and 592. The “Population Apoptotic (%)” value [4] was 37% and 57%, the “Population Fragmented Nuclei (%)” value [4] was 2% and 1% and the “Population Healthy Nuclei (%)” value [4] was 87% and 84%. For the same compound, the “Population Hoechst High Intensity Objects (%)” value [4] was 5% and 8%, the “Population Membrane Permeable-Phenotype (%)” value [4] was 16% and 11% and the “Population Mitochondria Different-Phenotype (%)” value [4] was 19% and 23%. For the same compound, the “Population Mitotic Cells (%)” value [4] was 62% and 42%, the “Population Normal (%)” value [4] was 94% and 91% and the “Population Pyknosed Nuclei (%)” value [4] was 9% and 13%. For the same compound, the “Population Tubulin-Different-Phenotype (%)” value [4] was 95% and 96%, the “Total Cell Count” value [4] was 856 and 731 and the “Population Apoptotic (%)” value [5] was 18% and 38%. For the same compound, the “Population Fragmented Nuclei (%)” value [5] was 10% and 8%, the “Population Healthy Nuclei (%)” value [5] was 86% and 85% and the “Population Hoechst High Intensity Objects (%)” value [5] was 8% and 11%. For the same compound, the “Population Membrane Permeable-Phenotype (%)” value [5] was 5% and 2%, the “Population Mitochondria Different-Phenotype (%)” value [5] was 2% and 7% and the “Population Mitotic Cells (%)” value [5] was 81% and 61%. The “Population Normal (%)” value [5] was 91% and 88%, the “Population Pyknosed Nuclei (%)” value [5] was 3% and 6% and the “Population Tubulin-Different-Phenotype (%)” value [5] was 37% and 39%. The “Total Cell Count” value [5] was 2031 and 1111, the “Population Apoptotic (%)” value [6] was 40% and 52% and the “Population Fragmented Nuclei (%)” value [6] was 5% and 6%. The “Population Healthy Nuclei (%)” value [6] was 90% and 87%, the “Population Hoechst High Intensity Objects (%)” value [6] was 10% and 12% and the “Population Membrane Permeable-Phenotype (%)” value [6] was 28% and 21%. For the same compound, the “Population Mitochondria Different-Phenotype (%)” value [6] was 3% and 4%, the “Population Mitotic Cells (%)” value [6] was 60% and 47% and the “Population Normal (%)” value [6] was 89% and 87%. For the same compound, the “Population Pyknosed Nuclei (%)” value [6] was 4% and 5%, the “Population Tubulin-Different-Phenotype (%)” value [6] was 93% and 95% and the “Total Cell Count” value [6] was 993 and 855.
